Experimental data published in ChEMBL document CHEMBL1123873, “N-(heterocyclic alkyl)pyrido[2,1-b]quinazoline-8-carboxamides as orally active antiallergy agents” (J Med Chem, 1987).

Assays:
Cavia porcellus [1] = species on record: Cavia porcellus; assay: Evaluated for inhibition of slow reacting substance of anaphylaxis (SRS-A) induced contractions in guinea pig ileum strips; format: functional
Procedure, shortened: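 Guinea pig ileum strips were contracted with SRS-A at 5.0 units/mL, the level giving 50% of maximal contraction. Each compound was tested in duplicate at three concentrations giving 10–90% inhibition. IC50 was obtained by linear regression.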

Thromboxane-A synthase = molecular target: T1, Thromboxane-A synthase (Homo sapiens, UniProt P24557); assay: Inhibition of human platelet thromboxane synthase (TXA2) was determined in human platelets
T1 sequence (P24557 whole entry): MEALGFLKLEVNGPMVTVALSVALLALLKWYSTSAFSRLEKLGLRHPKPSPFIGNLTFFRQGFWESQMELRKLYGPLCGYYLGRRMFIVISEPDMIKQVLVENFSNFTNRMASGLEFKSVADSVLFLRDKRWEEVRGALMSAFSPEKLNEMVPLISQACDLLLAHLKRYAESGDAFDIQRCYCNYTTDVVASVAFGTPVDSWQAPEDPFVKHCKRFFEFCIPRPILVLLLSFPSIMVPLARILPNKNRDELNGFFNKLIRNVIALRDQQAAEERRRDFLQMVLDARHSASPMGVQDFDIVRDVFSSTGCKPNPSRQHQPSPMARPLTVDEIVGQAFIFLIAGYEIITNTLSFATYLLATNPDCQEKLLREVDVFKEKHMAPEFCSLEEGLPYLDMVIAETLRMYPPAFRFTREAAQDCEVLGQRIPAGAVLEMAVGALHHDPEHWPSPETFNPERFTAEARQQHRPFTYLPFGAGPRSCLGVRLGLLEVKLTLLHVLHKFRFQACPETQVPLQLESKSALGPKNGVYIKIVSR
Procedure, shortened: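 The enzyme source was microsomal fractions of human platelets. Conversion of [14C]PGH2 to [14C]TXB2 ran 2 min at 22 °C and was then stopped. Products were ether-extracted, separated by TLC and counted. Compounds were tested in triplicate at three log-spaced concentrations, and IC50 was obtained by linear regression.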

Cavia porcellus [2] = assay: In vivo inhibition of LTE4 (leukotriene)-induced bronchoconstrictions in guinea pig and percent inhibition was reported at 10 mg/Kg administered intravenously; format: functional; conditions: iv
Procedure, shortened: (§1)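 Guinea pigs pretreated with propranolol were challenged with LTE4. The drug was given either 10 mg/kg iv 30 s before challenge or 100 mg/kg orally 2 h before. Bronchoconstriction was scored as percent inhibition versus control animals. Oral ID50 was calculated from varying oral doses.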

Cavia porcellus [3] = assay: In vivo inhibition of LTE4 (leukotriene)-induced bronchoconstrictions in guinea pig and percent inhibition was reported at 100 mg/Kg administered perorally; format: functional; conditions: po; procedure, shortened: as §1
Rattus norvegicus [4] = assay: In vivo inhibition of LTE4 (leukotriene)-induced skin wheal formation in rat and percent inhibition was reported at 100 mg/Kg administered perorally; conditions: po
Rattus norvegicus [5] = assay: In vivo inhibition of LTE4 (leukotriene)-induced skin wheal formation in rat and percent inhibition was reported at 10 mg/Kg administered intravenously; conditions: iv
Rattus norvegicus [6] = assay: Compound was evaluated in vivo by rat passive cutaneous anaphylaxis test (PCA)after oral administration; conditions: read-out: ID50 (the source's name)
Cavia porcellus [7] = assay: In vivo inhibition of LTE4 (leukotriene)-induced bronchoconstrictions in guinea pig and ID50 was reported perorally; format: functional; procedure, shortened: as §1
Rattus norvegicus [8] = assay: In vivo inhibition of LTE4 (leukotriene)-induced skin wheal formation in rat
Cavia porcellus [9] = assay: In vivo inhibition of LTE4 (leukotriene)-induced bronchoconstrictions in guinea pig after oral administration; format: functional; procedure, shortened: as §1
Cavia porcellus [10] = assay: (§2) In vivo inhibition of LTE4 (leukotriene)-induced administration; format: functional
Cavia porcellus [11] = assay: as §2; format: functional; remark: listed apart in the source
Rattus norvegicus [12] = assay: In vivo inhibition of LTE4 (leukotriene)-induced skin wheal formation in rat determined after (iv) administration of a dose of 10 mg/kg
Rattus norvegicus [13] = assay: In vivo inhibition of LTE4 (leukotriene)-induced skin wheal formation in rat determined after (po) administration of a dose of 100 mg/Kg
Cavia porcellus [14] = species on record: Cavia porcellus; assay: Ability to inhibit bronchoconstriction induced in actively sensitized guinea pig by antigen-induced de novo biosynthesis of SRS-A; format: functional
Rattus norvegicus [15] = assay: Compound was evaluated in vivo by rat passive cutaneous anaphylaxis test (PCA) after oral administration; format: functional
Cavia porcellus [16] = species on record: Cavia porcellus; assay: Ability to inhibit bronchoconstriction in guinea pig induced by histamine
Rattus norvegicus [17] = assay: In vivo inhibition of LTE4 (leukotriene)-induced skin wheal formation in rat; remark: listed apart in the source
Cavia porcellus [18] = species on record: Cavia porcellus; assay: Ability to inhibit bronchoconstriction in guinea pig induced by platelet activating factor

Compound: COc1ccc2c(=O)n3cc(C(=O)NCCCCc4cccnc4)ccc3nc2c1
- IC50 (Cavia porcellus [1]): > 10 µM
- IC50 (Thromboxane-A synthase): 0.02 µM

Compound: CC(C)c1ccc2nc3ccc(C(=O)NCCCCc4cncnc4)cn3c(=O)c2c1
- IC50 (Cavia porcellus [1]): 5 µM
- IC50 (Thromboxane-A synthase): 0.2 µM

Compound: CC(C)c1ccc2nc3ccc(C(=O)NC(C)(C)CCCc4cccnc4)cn3c(=O)c2c1
- IC50 (Cavia porcellus [1]): 5 µM
- IC50 (Thromboxane-A synthase): 0.5 µM

Compound: CC(CCc1cccnc1)NC(=O)c1ccc2nc3ccc(C(C)C)cc3c(=O)n2c1 (centres undefined)
- IC50 (Cavia porcellus [1]): 5 µM
- IC50 (Thromboxane-A synthase): 0.3 µM

Compound: CCCc1c(OCC(O)COc2ccc3c(=O)cc(C(=O)O)oc3c2CCC)ccc(C(C)=O)c1O (centres undefined) [FPL-55712]
- inhibition in vivo at 10 mg/kg (Cavia porcellus [2]): 98%
- inhibition in vivo at 100 mg/kg (Cavia porcellus [3]): 23%
- IC50 (Thromboxane-A synthase): 10 µM
- inhibition in vivo at 100 mg/kg (Rattus norvegicus [4]): 2%
- inhibition in vivo at 10 mg/kg (Rattus norvegicus [5]): 88%

Compound: CC(C)c1ccc2nc3ccc(C(=O)O)cn3c(=O)c2c1
- ED50 (Rattus norvegicus [6]): 0.45 mg/kg

Compound: CC(C)c1ccc2nc3ccc(C(=O)NCCSCc4cccnc4)cn3c(=O)c2c1
- IC50 (Cavia porcellus [1]): 5 µM
- IC50 (Thromboxane-A synthase): 0.6 µM

Compound: CC(C)c1ccc2nc3ccc(C(=O)NCCCc4cccnc4)cn3c(=O)c2c1
- IC50 (Cavia porcellus [1]): 5 µM
- IC50 (Thromboxane-A synthase): 0.1 µM

Compound: O=C(O)c1ccc(OCCn2ccnc2)cc1 [DAZOXIBEN]
- IC50 (Cavia porcellus [1]): > 10 µM
- inhibition in vivo at 10 mg/kg (Cavia porcellus [2]): 88%
- inhibition in vivo at 100 mg/kg (Cavia porcellus [3]): 81%
- inhibition in vivo at 100 mg/kg (Rattus norvegicus [4]): 11%
- inhibition in vivo at 10 mg/kg (Rattus norvegicus [5]): 9%

Compound: Cc1ccc2nc3ccc(C(=O)NCCCCc4cccnc4)cn3c(=O)c2c1
- IC50 (Cavia porcellus [1]): 5 µM
- IC50 (Thromboxane-A synthase): 0.1 µM

Compound: CC(C)c1ccc2nc3ccc(C(=O)NCCCCc4ccncc4)cn3c(=O)c2c1.Cl.Cl
- ID50 mg/kg (Cavia porcellus [7]): 57
- IC50 (Cavia porcellus [1]): 1 µM
- inhibition in vivo at 10 mg/kg (Cavia porcellus [2]): 89%
- inhibition in vivo at 100 mg/kg (Cavia porcellus [3]): 73%
- IC50 (Thromboxane-A synthase): 0.1 µM
- IC50 (Rattus norvegicus [8]): 90 mg/kg
- inhibition in vivo at 100 mg/kg (Rattus norvegicus [4]): 63%
- inhibition in vivo at 10 mg/kg (Rattus norvegicus [5]): 54%

Compound: CC(C)c1ccc2nc3ccc(C(=O)NCCCCCCCc4cccnc4)cn3c(=O)c2c1
- IC50 (Cavia porcellus [1]): > 10 µM
- IC50 (Thromboxane-A synthase): 0.2 µM

Compound: CC(C)c1ccc2nc3ccc(C(=O)NCCCCCCc4cccnc4)cn3c(=O)c2c1
- IC50 (Cavia porcellus [1]): 1 µM
- inhibition in vivo at 10 mg/kg (Cavia porcellus [2]): 71%
- inhibition in vivo at 100 mg/kg (Cavia porcellus [3]): 28%
- inhibition in vivo at 100 mg/kg (Rattus norvegicus [4]): 62%
- inhibition in vivo at 10 mg/kg (Rattus norvegicus [5]): 70%

Compound: CC(C)Oc1ccc2nc3ccc(C(=O)NCCCCc4cccnc4)cn3c(=O)c2c1
- IC50 (Cavia porcellus [1]): 10 µM
- IC50 (Thromboxane-A synthase): 0.06 µM

Compound: CC(CCCc1cccnc1)NC(=O)c1ccc2nc3ccc(C(C)C)cc3c(=O)n2c1 (centres undefined)
- IC50 (Cavia porcellus [1]): 8 µM
- IC50 (Thromboxane-A synthase): 1 µM

Compound: CC(C)c1ccc2nc3ccc(C(=O)NCCCCc4cccnc4)cn3c(=O)c2c1
- ID50 mg/kg (Cavia porcellus [9]): 60
- IC50 (Cavia porcellus [1]): 1 µM
- Inhibition (Cavia porcellus [10]): 94%
- Inhibition (Cavia porcellus [11]): 76%
- IC50 (Thromboxane-A synthase): 0.2 µM
- IC50 (Rattus norvegicus [8]): 70 mg/kg
- inhibition in vivo at 10 mg/kg (Rattus norvegicus [12]): 60%
- inhibition in vivo at 100 mg/kg (Rattus norvegicus [13]): 61%

Compound: CC(C)c1ccc2nc3ccc(C(=O)NCCCCOc4cccnc4)cn3c(=O)c2c1.Cl.Cl
- IC50 (Cavia porcellus [1]): 0.8 µM
- inhibition in vivo at 10 mg/kg (Cavia porcellus [2]): 94%
- inhibition in vivo at 100 mg/kg (Cavia porcellus [3]): 60%
- IC50 (Thromboxane-A synthase): 0.05 µM
- IC50 (Rattus norvegicus [8]): 100 mg/kg
- inhibition in vivo at 100 mg/kg (Rattus norvegicus [4]): 56%
- inhibition in vivo at 10 mg/kg (Rattus norvegicus [5]): 64%

Compound: CC(C)c1ccc2nc3ccc(C(=O)N(C)CCCCc4cccnc4)cn3c(=O)c2c1
- IC50 (Cavia porcellus [1]): 1 µM
- IC50 (Thromboxane-A synthase): 0.6 µM

Compound: O=C(NCCCCc1cccnc1)c1ccc2nc3ccc(O)cc3c(=O)n2c1
- IC50 (Cavia porcellus [1]): 3 µM
- IC50 (Thromboxane-A synthase): 0.05 µM

Compound: O=C(NCCCCc1cccnc1)c1ccc2nc3cc(Cl)ccc3c(=O)n2c1
- IC50 (Cavia porcellus [1]): 8 µM
- IC50 (Thromboxane-A synthase): 0.02 µM

Compound: COc1ccc2nc3ccc(C(=O)NCCCCc4cccnc4)cn3c(=O)c2c1
- IC50 (Cavia porcellus [1]): 10 µM
- IC50 (Thromboxane-A synthase): 0.2 µM

Compound: Cc1nccn1CCCCNC(=O)c1ccc2nc3ccc(C(C)C)cc3c(=O)n2c1
- IC50 (Cavia porcellus [1]): 9 µM
- IC50 (Thromboxane-A synthase): 5 µM

Compound: O=C(NCCCCc1cccnc1)c1ccc2nc3ccccc3c(=O)n2c1
- IC50 (Cavia porcellus [1]): 5 µM
- IC50 (Thromboxane-A synthase): 0.02 µM

Compound: O=C(NCCCCc1cccnc1)c1ccc2nc3cc4c(cc3c(=O)n2c1)CCCC4
- IC50 (Cavia porcellus [1]): 9 µM
- IC50 (Thromboxane-A synthase): 0.3 µM

Compound: O=C(NCCCCc1cccnc1)c1ccc2nc3ccc(Br)cc3c(=O)n2c1
- IC50 (Cavia porcellus [1]): > 10 µM
- IC50 (Thromboxane-A synthase): 0.1 µM

Compound: CC(C)c1ccc2nc3ccc(C(=O)NCCCCn4ccnc4)cn3c(=O)c2c1.Cl.Cl
- ID50 mg/kg (Cavia porcellus [14]): 50
- ID50 mg/kg (Cavia porcellus [7]): 47
- IC50 (Cavia porcellus [1]): 1 µM
- inhibition in vivo at 10 mg/kg (Cavia porcellus [2]): 87%
- inhibition in vivo at 100 mg/kg (Cavia porcellus [3]): 87%
- ID50 mg/kg (Rattus norvegicus [15]): 20
- IC50 (Thromboxane-A synthase): 0.2 µM
- ID50 mg/kg (Cavia porcellus [16]): 39
- IC50 (Rattus norvegicus [17]): 46 mg/kg
- ID50 mg/kg (Cavia porcellus [18]): 13
- inhibition in vivo at 100 mg/kg (Rattus norvegicus [4]): 63%
- inhibition in vivo at 10 mg/kg (Rattus norvegicus [5]): 26%

Compound: CC(C)c1ccc2nc3ccc(C(=O)NCCc4cccnc4)cn3c(=O)c2c1
- IC50 (Cavia porcellus [1]): 10 µM
- IC50 (Thromboxane-A synthase): 4 µM

Compound: Cc1cc2nc3ccc(C(=O)NCCCCc4cccnc4)cn3c(=O)c2cc1C
- IC50 (Cavia porcellus [1]): 7 µM
- IC50 (Thromboxane-A synthase): 0.1 µM

Compound: CC(C)c1ccc2nc3ccc(C(=O)NCCCCCc4cccnc4)cn3c(=O)c2c1.Cl.Cl
- IC50 (Cavia porcellus [1]): 1 µM
- Inhibition (Cavia porcellus [10]): 84%
- Inhibition (Cavia porcellus [11]): 21%
- IC50 (Thromboxane-A synthase): 0.1 µM
- inhibition in vivo at 100 mg/kg (Rattus norvegicus [4]): 65%
- inhibition in vivo at 10 mg/kg (Rattus norvegicus [5]): 61%

Compound: CC(C)c1ccc2nc3ccc(C(=O)NCCCCc4ccccn4)cn3c(=O)c2c1
- IC50 (Cavia porcellus [1]): 1 µM
- IC50 (Thromboxane-A synthase): > 10 µM
